The source of these data is PubChem BioAssay AID588831 (Broad Institute, 2011).

In the experiment the target is Scavenger receptor class B member 1 (Mus musculus) (UniProt Q61009). As to the kind of experiment: reversibility of SR-BI HDL uptake inhibition, dose response, mechanism study for SR-BI HDL uptake inhibitor project, ldlA[mSR-BI] CHO cells, fluorescence, dry powder (AID 588831). To be noted: DiI-HDL uptake after washout. The essentials: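 Assay system: ldlA[mSR-BI] CHO cells, LDL-receptor-deficient, overexpressing mouse SR-BI | Schedule: 2 h compound pretreatment at 37 °C, 3 h DiI-HDL uptake | Signal: DiI fluorescence, bottom read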

Active and inactive are the calls of the source.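 Rule for the calls: active = compounds lowering dye-labelled HDL uptake whose fitted half-maximal concentration is at most double the top tested dose; inconclusive = flat fit with moderate inhibition, or an unreliable curve fit; inactive = the rest.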

Sequence of Scavenger receptor class B member 1 (Mus musculus) (Q61009 whole entry, looked up): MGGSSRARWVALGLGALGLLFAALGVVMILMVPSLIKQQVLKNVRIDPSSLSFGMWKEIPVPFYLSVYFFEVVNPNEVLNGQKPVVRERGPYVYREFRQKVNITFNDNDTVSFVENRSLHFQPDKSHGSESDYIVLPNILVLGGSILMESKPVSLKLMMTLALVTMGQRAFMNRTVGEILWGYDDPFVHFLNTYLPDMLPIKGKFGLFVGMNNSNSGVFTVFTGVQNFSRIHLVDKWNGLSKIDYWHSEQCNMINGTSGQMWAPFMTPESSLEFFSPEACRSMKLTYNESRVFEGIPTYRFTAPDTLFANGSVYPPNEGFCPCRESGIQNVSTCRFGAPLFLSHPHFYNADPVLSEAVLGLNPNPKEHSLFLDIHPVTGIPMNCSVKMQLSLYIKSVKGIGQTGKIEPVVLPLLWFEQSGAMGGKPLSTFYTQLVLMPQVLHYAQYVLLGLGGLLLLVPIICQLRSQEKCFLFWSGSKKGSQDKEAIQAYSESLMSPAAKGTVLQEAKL

Usually AC50 stands for the concentration giving half of the maximal activity seen. Turning to `CCCCCCC1CCC/C1=N\NC(N)=S` (stereo not drawn), the AC50 is 0.987 nM.

On to `COCC(=O)N1CCc2cc(-c3csc(NC(=O)c4cc(OC)cc(OC)c4)n3)ccc21`, for which the half-maximal activity concentration (AC50) is 315 nM.

As to `C[C@H](C(=O)NC1CCCC1)N(C(=O)Cn1nnc(-c2ccc3c(c2)OCO3)n1)C1CCCCC1`, the “activity change, negative = inhibition” value (at 35 µM (top of the series)) was “inactive”.
